Reference: the EternaBench riboswitch data

Test system: MS2 coat protein
Test: apparent Kd, MS2 coat protein; higher = weaker binding; RNA-MaP array
In short: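 RNA designs were transcribed from sequenced DNA templates on an Illumina sequencing chip and then incubated at room temperature with fluorescently labeled MS2 coat protein at 1.5 nM to 3 μM, with or without input ligand, in Tris-HCl pH 7.5 buffer containing KCl, MgCl2, BSA, DTT, tRNA and Tween20. Incubation lasted 0.8–1.5 h at the lowest protein concentrations and 10–20 min at the highest. Apparent Kd is the median of binding-curve fits made for each cluster. Designs measured on fewer than 10 clusters were excluded.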

[1] = designed as: OFF switch for flavin mononucleotide, no ligand
[2] = ligand present: flavin mononucleotide, designed as: OFF switch for flavin mononucleotide
[3] = designed as: ON switch for flavin mononucleotide, no ligand
[4] = ligand present: flavin mononucleotide, designed as: ON switch for flavin mononucleotide
[5] = designed as: OFF switch for tryptophan, no ligand
[6] = ligand present: tryptophan, designed as: OFF switch for tryptophan
[7] = designed as: OFF switch for theophylline, no ligand
[8] = ligand present: theophylline, designed as: OFF switch for theophylline

| Sequence | apparent Kd [1] | apparent Kd [2] | apparent Kd [3] | apparent Kd [4] | further results |
| --- | --- | --- | --- | --- | --- |
| UAUGUACGUAGGGACAUGAGGAUCACCCAUGUGGUCCGUAUUAGAAGGACGAAUACCGAUAAAACGUAGGAUAUAAUAACUCCG | 134 nM | 148 nM | – | – | – |
| UAUGUCGCCGAAGAUACCAGCCUGGCAAGCAACAUGAGGAUCACCCAUGUAAUUACUUAUGGCCCUUGGCAGCUUCAAAUAGAGC | – | – | – | – | apparent Kd (designed as: ON switch for theophylline, no ligand): 11.4 nM; apparent Kd (ligand present: theophylline, designed as: ON switch for theophylline): 11.8 nM |
| UAUUUUGCGAAGAAGGAAGCCUCACUGGAAUGCUUAGGAUAUUCUCGCGUGGAGCACAUGCACAUGAGGAUCACCCAUGUACCG | – | – | 28.7 nM | 20.1 nM | – |
| UCAACACAUGAGGAUCACCCAUGUUAUACUAGGGUAGGAUAUGACGUAGUGAAGUGCUCUUCAGAAGGACCAUGGG | – | – | 64.7 nM | 30.1 nM | – |
| UCACAACUAGGAUAUUUAGUGCUAUACAUGAGGAUCACCCAUGUCGUGUGCACUAGUACGAAAGAAGGAGUUAUCG | 5.09 nM | 5.21 nM | – | – | – |
| UCACUACAGUAGAAGGUAGGUACAUGAGGAUCACCCAUGUGGUAGGGAGAUUUACACUGUUUCGCUAAGGAUAUACUGGCCAAU | 207 nM | 125 nM | – | – | – |
| UCACUUGUCUAGAAGGGUCGGCACAUGAGGAUCACCCAUGUAAAUGGCUGGUUCAAAUAAUUUUGACAGGAUAUAGAGAGCACU | 16.6 nM | 50.4 nM | – | – | – |
| UCAGUUCAAGGAUAUACAUGAGGAUCACCCAUGUACCGCAAUGUAGAAAAGUGACGUAGUAGAAGGUGAAACGA | 23.6 nM | 21 nM | – | – | – |
| UCCUCGUAUUAAGGAUAUAGAAAAGUCACAUGAGGAUCACCCAUGUCUAAGGACGCACUAUGAGUCUAGAAGGUAAUCCGGAAU | – | – | 78.9 nM | 65.5 nM | – |
| UCGAUAAGAGGAUAUACGUGAUAGUUCUCCUCCCUAUGACUACAUGAGGAUCACCCAUGUAGAAGGCUUAACGG | 6.31 nM | 6.54 nM | – | – | – |
| UCUUCGUUGGCGUCACAAUUCAUGCAAUGCCGAGGACCGGUACGGCCGCCACUCGGACUAAUACAUGAGGAUCACCCAUGUCGUG | – | – | – | – | apparent Kd [5]: 123 nM; apparent Kd [6]: 102 nM |
| UGAAAUUACGGAGGAUAUCUAUUUACAUGAGGAUCACCCAUGUCCCAGCUACUGCUAUUAUCCGCAGAGAAGGCCGGUGAGUCC | – | – | 171 nM | 105 nM | – |
| UGCAAUGGGUGAGGAUAUACCCACACACAUGAGGAUCACCCAUGUUUCACAAAGGUGAUGACGCGGUAGAAGGCACAAUCCACU | – | – | 268 nM | 98.1 nM | – |
| UGGACGCAACGAGCACGAGGUCGGCAGCUACGAGGACCGGUACGGCCGCCACUCGAGUUACGACAUGAGGAUCACCCAUGUAAGG | – | – | – | – | apparent Kd [5]: 41.6 nM; apparent Kd [6]: 178 nM |
| UGGACUGUGACAUGAGGAUCACCCAUGUAAAUAAUUCCGCAUAGAAGGGUCCAACGUAAAUGAAGACAGGAUAUAUGGGAGCGU | – | – | 45.4 nM | 24 nM | – |
| UGGUGCCCUGUAUACAUUGUAAUCCUAAUGCGAGGACCGGUACGGCCGCCACUCGUUGCGGAACAUGAGGAUCACCCAUGUAACA | – | – | – | – | apparent Kd [5]: 18.3 nM; apparent Kd [6]: 16.6 nM |
| UGUAUCUCGCAGAAGGCAGGUUAAGCAACAAACUGAGGAUAUGCGUAUACAUGAGGAUCACCCAUGUUCACUGAUCGCAAAUUC | 14.8 nM | 102 nM | – | – | – |
| UGUCAAUCGCCGGAUACCAGCCUAACUGAAGGAAAUCUAAACAUGAGGAUCACCCAUGUAGGCCCUUGGCAGCCGAGUAAGUACA | – | – | – | – | apparent Kd [7]: 40.3 nM; apparent Kd [8]: 125 nM |
| UGUCAGGUCCAUAACAUGAGGAUCACCCAUGUAAGGCAUGAGCAGGAUAUCAAAAGUCGUAAGACAGAGAAGGGCUAAAUGACC | 7 nM | 7.51 nM | – | – | – |
| UGUUUGGCUUCCUUUACAUGAGGAUCACCCAUGUUAUGUAAUUAGGAUAUCCAUGUGAGAUGGUUGGAGAAGGAAUGCAUGACG | 27 nM | 33 nM | – | – | – |
| UUACGGCCGGAAGGAUAUUGUGGCUCCGGAGUAACAUGAGGAUCACCCAUGUGAAUCAAACACAACAAGAAGGUCCCAAAUAGG | – | – | 15.9 nM | 15.5 nM | – |
| UUCUUACAUGAGGAUCACCCAUGUCUACACCCUACAGGAUAUGAUGCGGUGAAGACCAAUUCAGAAGGGUAAGGUC | – | – | 84.1 nM | 22.9 nM | – |
| UUGAUAGCAGGAUAUACAUGAGGAUCACCCAUGUACAGGCAAAAGGGAACUGACCCACGUAGAAGGGCUUCGCA | 10.8 nM | 21 nM | – | – | – |
| UUGAUCGCUCAGAAGGACGCGCAGGACCAAGCCGUAGGAUAUGACGAAUGCUAACGGAGUCCACAUGAGGAUCACCCAUGUGCA | – | – | 65.2 nM | 18.9 nM | – |
| UUGCAUUCUAAUCCUCUUACGACAUGAGGAUCACCCAUGUGUCAGGAUAUUCGAGAAGGAGCGACGAAGAAGGGACUAAUACAC | 40.7 nM | 32.8 nM | – | – | – |
| UUGGAUGAAGGAGUGAAAAGCAACUCAGAUACCAGUCUGAGUAAUGACCCUUGGCAGCUGAGAACAUGAGGAUCACCCAUGUGAC | – | – | – | – | apparent Kd [7]: 15.2 nM; apparent Kd [8]: 32.2 nM |
